Laboratory results as given in ChEMBL document CHEMBL1125672, “2-acetylpyridine thiosemicarbazones. 13. Derivatives with antifilarial activity” (1991).

How the values were obtained:
Acanthocheilonema viteae [1] = test: anti-filarial Activity was measured against Acanthocheilonema viteae in jirds at 1.56 mg/kg/day(5 days) dose; format: functional
Outline: (§1)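 Jirds with established B. pahangi or A. viteae infections were given drug once daily for 5 days by subcutaneous injection, at the maximum tolerated dose and, where supply allowed, graded lower doses. Tolerance was first checked in noninfected jirds with a single 200 mg/kg oral or subcutaneous dose, watching 72 h for excessive weight loss or death. Macrofilarial suppression was the read-out.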

Acanthocheilonema viteae [2] = test: anti-filarial Activity was measured against Acanthocheilonema viteae in jirds at 6.25 mg/kg/day(5 days) dose; format: functional; outline: as §1
Brugia pahangi [3] = test: anti-filarial Activity was measured against Brugia pahangi in jirds at 6.25 mg/kg/day(5 days) dose; format: functional; outline: as §1
Brugia pahangi [4] = test: anti-filarial Activity was measured against Brugia pahangi in jirds at 1.56 mg/kg/day(5 days) dose; format: functional; outline: as §1
Acanthocheilonema viteae [5] = test: anti-filarial Activity was measured against Acanthocheilonema viteae in jirds at 12.5 mg/kg/day(5 days) dose; format: functional; outline: as §1
Brugia pahangi [6] = test: anti-filarial Activity was measured against Brugia pahangi in jirds at 12.5 mg/kg/day(5 days) dose; format: functional; outline: as §1
Brugia pahangi [7] = test: anti-filarial Activity was measured against Brugia pahangi in jirds at 100 mg/kg/day(5 days) dose;toxic; format: functional, organism-based; outline: as §1
Acanthocheilonema viteae [8] = test: anti-filarial Activity was measured against Acanthocheilonema viteae in jirds at 100 mg/kg/day(5 days) dose; format: functional; outline: as §1
Acanthocheilonema viteae [9] = test: anti-filarial Activity was measured against Acanthocheilonema viteae in jirds at 50 mg/kg/day(5 days) dose; format: functional; outline: as §1
Brugia pahangi [10] = test: anti-filarial Activity was measured against Brugia pahangi in jirds at 100 mg/kg/day(5 days) dose; format: functional; outline: as §1
Brugia pahangi [11] = test: anti-filarial Activity was measured against Brugia pahangi in jirds at 25 mg/kg/day(5 days) dose; format: functional; outline: as §1
Acanthocheilonema viteae [12] = test: anti-filarial Activity was measured against Acanthocheilonema viteae in jirds at 25 mg/kg/day(5 days) dose; format: functional; outline: as §1
Acanthocheilonema viteae [13] = test: anti-filarial Activity was measured against Acanthocheilonema viteae in jirds at 75 mg/kg/day(5 days) dose; format: functional; outline: as §1
Brugia pahangi [14] = test: anti-filarial Activity was measured against Brugia pahangi in jirds at 50 mg/kg/day(5 days) dose; format: functional; outline: as §1
Brugia pahangi [15] = test: anti-filarial Activity was measured against Brugia pahangi in jirds at 75 mg/kg/day(5 days) dose; format: functional; outline: as §1
Brugia pahangi [16] = test: anti-filarial Activity was measured against Brugia pahangi in jirds at 200 mg/kg/day(5 days) dose; format: functional; outline: as §1
Acanthocheilonema viteae [17] = test: anti-filarial Activity was measured against Acanthocheilonema viteae in jirds at 200 mg/kg/day(5 days) dose; format: functional; outline: as §1

SMILES | Suppression (Acanthocheilonema viteae [5]) | Suppression (Brugia pahangi [6]) | Suppression (Acanthocheilonema viteae [8]) | Suppression (Acanthocheilonema viteae [9]) | Suppression (Brugia pahangi [10]) | Suppression (Brugia pahangi [11]) | Suppression (Acanthocheilonema viteae [12]) | Suppression (Brugia pahangi [14]) | also measured
C/C(=N\NC(=S)N1CCN(c2ccccn2)CC1)c1ccccn1 |  |  |  |  |  |  |  |  | Suppression (Acanthocheilonema viteae [1]): 40%; Suppression (Acanthocheilonema viteae [2]): 100%; Suppression (Brugia pahangi [3]): -5%
C/C(=N\NC(=S)N1CCCC1)c1ccccn1 | 31% | 86% |  |  |  |  |  |  | Suppression (Brugia pahangi [4]): 46%
C/C(=N\NC(N)=S)c1ccccn1 | 42% | 53% |  |  |  |  |  |  | Suppression (Brugia pahangi [4]): 41%; Suppression (Brugia pahangi [7]): Toxic; Suppression (Acanthocheilonema viteae [1]): 60%
C/C(=N\N=C(/S)Nc1cc2ccccc2cc1N)c1ccccn1 |  |  | 37% | 4% | 49% |  |  |  | 
C/C(=N\N=C(/S)NCCN)c1ccccn1 | -40% | -3% |  |  |  | 26% | 72% |  | 
C/C(=N\N=C(/S)Nc1ccc(C)cc1N)c1ccccn1 |  |  | 72% | 75% | 100% | 29% | 44% | 100% | Suppression (Acanthocheilonema viteae [13]): 72%; Suppression (Brugia pahangi [15]): 100%
C/C(=N\N=C(/S)N1CCCCCCCC1)c1ccccn1 |  |  |  | 74% |  |  |  | 16% | 
C/C(=N\N=C(/S)Nc1cccc(N)n1)c1ccccn1 |  |  | 14% | 14% | 55% |  |  | 5% | 
C/C(=N\N=C(/S)N1CCCCC1)c1ccccn1 | 14% | 65% |  |  |  |  |  |  | Suppression (Acanthocheilonema viteae [2]): 25%; Suppression (Brugia pahangi [3]): 18%
C/C(=N\N=C(/S)Nc1ccc(N)cc1)c1ccccn1 |  |  | 34% |  | 39% | 5% | 9% |  | Suppression (Brugia pahangi [16]): 60%; Suppression (Acanthocheilonema viteae [17]): 25%
C/C(=N\N=C(/S)Nc1ccccc1N)c1ccccc1 |  |  | 9% |  | 15% | 6% | 15% |  | Suppression (Brugia pahangi [16]): 71%; Suppression (Acanthocheilonema viteae [17]): 19%
C/C(=N\NC(S)=Nc1ccccc1N)c1ccccn1.Cl.Cl | 36% | 29% | 100% | 100% | 100% | 100% | 100% | 100% | 
C/C(=N\N=C(/S)Nc1cccc(N)c1)c1ccccn1 |  |  | 43% |  | 17% |  |  |  | 
C/C(=N\NC(=S)Nc1ccccc1)c1ccccn1 |  |  |  | 25% |  | 17% | 44% | 97% | 
C/C(=N\N=C(/S)N1CCN(c2ccc(Cl)cc2)CC1)c1ccccn1 |  |  | 85% |  | 14% | 6% |  |  | 
C/C(=N\N=C(/S)Nc1c(N)c2ccccc2c2ccccc12)c1ccccn1 |  |  | 23% | 23% | 33% |  |  | 5% | 
